Each block holds one molecule with its values, some of them ahead of it.
What was measured:
Leishmania donovani [1] = assay: Antileishmanial activity against Leishmania donovani MHOM/IN/00/DEVI promastigotes after 72 hrs by MTT assay; format: functional, organism-based
In short: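 Late log-phase promastigotes in Schneider's medium with 20% FCS, 2 mM L-glutamine, penicillin/streptomycin, at 10^6 parasites/mL. Compounds in DMSO (final <0.5% v/v) over a concentration range, in duplicate, 72 h at 27 °C. MTT 0.5 mg/mL added for 6 h at 27 °C; pellet dissolved in DMSO; A570. IC50 by non-linear regression versus control; mean of two independent experiments.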

[2] = Cytotoxicity against mouse J774A1 cells after 72 hrs by MTT assay; format: cell-based, J774.A1
In short: (§1)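 Cells plated in RPMI with 10% FBS, L-glutamine, penicillin/streptomycin at 37 °C, 6% CO2. After 24 h, a range of compound concentrations was added for 72 h. Wells checked for precipitate; MTT for 2 h at 37 °C; formazan dissolved in DMSO; A570 with 630 nm reference. Viability as % of untreated control; CC50 from dose-response curve, mean of two independent experiments.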

[3] = Cytotoxicity against human HepG2 cells after 72 hrs by MTT assay; format: cell-based; in short: as §1
Leishmania infantum = assay: Antileishmanial activity against Leishmania infantum MCAN/ES/98/LLM-877 promastigotes after 72 hrs by MTT assay; format: functional, organism-based; conditions: MCAN/ES/98/LLM-877, 72 h
[4] = Selectivity index, ratio of CC50 for mouse J774A1 cells to IC50 for Leishmania donovani MHOM/IN/00/DEVI promastigotes; format: functional, J774.A1
In short: (§2)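 SI computed as CC50 (HepG2 or J774) divided by L. donovani promastigote IC50. Both values come from the MTT assays above, each the mean of two independent experiments.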

Toxoplasma gondii = assay: Antitoxoplasmic activity against Toxoplasma gondii PRU tachyzoites infected in human HFF cells assessed as beta-galactosidase activity after 72 hrs by colorimetric assay; format: functional, cell-based
In short: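 HFF monolayers grown to confluence (3.10^4 cells/well) in RPMI with 10% FCS at 37 °C, 6% CO2. Infected with 1 × 10^4 PRU-β-Gal tachyzoites for 3 h, then compounds (DMSO <0.5% v/v) added in triplicate for 72 h. 1 mM CPRG for 6 h; read at 570 and 630 nm, blanked on uninfected wells. IC50 by non-linear regression; mean of two experiments.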

Leishmania donovani [5] = assay: Antileishmanial activity against Leishmania donovani MHOM/IN/00/DEVI amastigotes infected in mouse J774A.1 cells after 120 hrs by Giemsa staining-based microscopic analysis; conditions: J774.A1, 120 h
[6] = Selectivity index, ratio of CC50 for human HepG2 cells to IC50 for Leishmania donovani MHOM/IN/00/DEVI promastigotes; format: functional; in short: as §2

Compound: O=[N+]([O-])c1cccc2nc(Cl)ccc12
IC50 (Leishmania donovani [1]): > 50 µM
CC50 at 72 h [2]: > 100 µM
CC50 at 72 h [3]: > 100 µM

Compound: C[C@@H]1[C@H](O)[C@@H](C)/C=C/C=C/C=C/C=C/C=C/C=C/C=C/[C@H](O[C@@H]2O[C@H](C)[C@@H](O)[C@H](N)[C@@H]2O)C[C@@H]2O[C@](O)(C[C@@H](O)C[C@@H](O)[C@H](O)CC[C@@H](O)C[C@@H](O)CC(=O)O[C@H]1C)C[C@H](O)[C@H]2C(=O)O [AMPHOTERICIN B]
IC50 (Leishmania donovani [1]): 0.1 µM
IC50 (Leishmania infantum): 0.05 µM
CC50 at 72 h [2]: 3.1 µM

Compound: O=Cc1ccc2ccccc2n1
IC50 (Leishmania donovani [1]): > 50 µM
CC50 at 72 h [2]: 28.8 µM
CC50 at 72 h [3]: > 100 µM
Ratio CC50/IC50 [4]: <0.58

Compound: O=[N+]([O-])c1cccc2nc(O)ccc12
IC50 (Leishmania donovani [1]): > 50 µM
CC50 at 72 h [2]: > 100 µM
CC50 at 72 h [3]: > 100 µM

Compound: COc1cccc2c1C(=O)c1c(O)c3c(c(O)c1C2=O)C[C@@](O)(C(=O)CO)C[C@@H]3O[C@H]1C[C@H](N)[C@H](O)[C@H](C)O1 [DOXORUBICIN]
CC50 at 72 h [2]: 0.02 µM

Compound: Cc1ccc2ccccc2n1 [QUINALDINE]
IC50 (Leishmania donovani [1]): > 50 µM
CC50 at 72 h [2]: > 100 µM
CC50 at 72 h [3]: > 100 µM

Compound: Cc1ccc2cc([N+](=O)[O-])ccc2n1
IC50 (Leishmania donovani [1]): > 50 µM
CC50 at 72 h [2]: > 100 µM
CC50 at 72 h [3]: > 100 µM

Compound: CCc1nc(N)nc(N)c1-c1ccc(Cl)cc1 [PYRIMETHAMINE]
IC50 (Toxoplasma gondii): 0.8 µM

IC50 (Leishmania donovani [5]): > 20 µM
Compound: N=C(N)c1ccc(OCCCCCOc2ccc(C(=N)N)cc2)cc1 [PENTAMIDINE]
IC50 (Leishmania donovani [1]): 6 µM
IC50 (Leishmania infantum): 8.2 µM
CC50 at 72 h [2]: 1 µM
CC50 at 72 h [3]: 2.3 µM
Ratio CC50/IC50 [4]: 0.17
Ratio CC50/IC50 [6]: 0.38

Compound: O=[N+]([O-])c1cccc2ncccc12
IC50 (Leishmania donovani [1]): > 50 µM
CC50 at 72 h [2]: > 100 µM
CC50 at 72 h [3]: > 100 µM

Compound: Oc1ccc2ccccc2n1
IC50 (Leishmania donovani [1]): > 50 µM
CC50 at 72 h [2]: > 100 µM
CC50 at 72 h [3]: > 100 µM

Compound: c1ccc2ncccc2c1 [QUINOLINE]
IC50 (Leishmania donovani [1]): > 50 µM
CC50 at 72 h [2]: > 100 µM
CC50 at 72 h [3]: > 100 µM

Compound: O=[N+]([O-])c1cccc2cccnc12
IC50 (Leishmania donovani [1]): > 50 µM
CC50 at 72 h [2]: > 100 µM
CC50 at 72 h [3]: > 100 µM

Compound: Cc1ccc2cccc([N+](=O)[O-])c2n1
IC50 (Leishmania donovani [1]): > 50 µM
CC50 at 72 h [2]: > 100 µM
CC50 at 72 h [3]: > 100 µM

Compound: Clc1ccc2ccccc2n1
IC50 (Leishmania donovani [1]): > 50 µM
CC50 at 72 h [2]: > 100 µM
CC50 at 72 h [3]: > 100 µM

Compound: CCCCCCCCCCCCCCCCOP(=O)([O-])OCC[N+](C)(C)C [MILTEFOSINE]
IC50 (Leishmania infantum): 11.6 µM
IC50 (Leishmania donovani [5]): 6.8 µM
CC50 at 72 h [2]: 94.6 µM
CC50 at 72 h [3]: 50.3 µM

Compound: O=[N+]([O-])c1ccc2nc(O)ccc2c1
IC50 (Leishmania donovani [1]): > 50 µM
CC50 at 72 h [2]: 83.7 µM
CC50 at 72 h [3]: > 100 µM
Ratio CC50/IC50 [4]: <1.7

Compound: O=Cc1ccc2c([N+](=O)[O-])cccc2n1
IC50 (Leishmania donovani [1]): > 50 µM
CC50 at 72 h [2]: 22.8 µM
CC50 at 72 h [3]: 92 µM
Ratio CC50/IC50 [4]: <0.46
Ratio CC50/IC50 [6]: <1.8

Reference: ChEMBL document CHEMBL2040716, “Discovery of a new antileishmanial hit in 8-nitroquinoline series” (Eur J Med Chem, 2012)
